In the library only some 1.8% were active in any assay of this set; here they are far more common.
DAGLB inhibitor: diacylglycerol lipase beta (human) inhibition | Q8NCG7 | HEK293T DAGLB membrane lysate, EnzChek fluorogenic substrate | inhibition, % at 5.17 µM | 340,000 tested, 0.059% active; in the data active means inhibition above about 34%;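 further: 0% = enzyme with vehicle and 100% = wells lacking enzyme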
Target sequence (Q8NCG7 whole entry, looked up): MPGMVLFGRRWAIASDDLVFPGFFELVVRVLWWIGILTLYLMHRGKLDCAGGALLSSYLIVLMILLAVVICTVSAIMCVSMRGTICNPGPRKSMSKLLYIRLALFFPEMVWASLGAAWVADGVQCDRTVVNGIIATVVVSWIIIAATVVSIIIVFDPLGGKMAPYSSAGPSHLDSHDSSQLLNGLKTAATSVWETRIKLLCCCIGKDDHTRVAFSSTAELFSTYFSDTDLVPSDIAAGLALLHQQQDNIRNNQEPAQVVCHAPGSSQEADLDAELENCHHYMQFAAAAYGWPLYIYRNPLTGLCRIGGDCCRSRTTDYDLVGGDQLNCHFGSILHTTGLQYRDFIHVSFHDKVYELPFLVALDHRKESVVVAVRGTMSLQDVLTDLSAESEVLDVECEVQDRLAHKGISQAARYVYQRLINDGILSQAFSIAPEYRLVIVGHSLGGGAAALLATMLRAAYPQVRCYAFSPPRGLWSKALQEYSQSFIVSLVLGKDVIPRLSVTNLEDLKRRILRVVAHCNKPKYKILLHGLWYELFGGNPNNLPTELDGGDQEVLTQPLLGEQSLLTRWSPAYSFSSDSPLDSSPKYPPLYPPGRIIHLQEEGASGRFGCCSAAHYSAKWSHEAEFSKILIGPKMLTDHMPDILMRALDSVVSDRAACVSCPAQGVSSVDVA
SKN-1 inh: blocks SKN-1 activity in C. elegans. 360,000 tested, 0.49% active. inhibition, % at 21.8 µM. C. elegans VP596 Pgst-4::GFP/RFP ratio, acrylamide-induced, 24 h. AID 624304;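 active means interference check ratio from 0.5 to 1.5 plus GFP to RFP signal ratio inhibition reaching or exceeding a fixed threshold, cut at about 30% in these data, passing the limit was not always enough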
Ecoli rRNA inh: inhibitors of bacterial rRNA selective over humanized ribosomes; AID 720706; E. coli WT GFP vs humanized-ribosome RFP mutants, fluorescence, 24 h; stronger effect = lower value; DMSO median 0, no signal -100; GFP signal change (wild-type ribosome), % (concentration not given with the values); 350,000 tested, 1.6% active;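 active means significant combined selectivity score with lowered wild-type GFP, culture density cut under 30%, mutant RFP and density less affected; inactive means any of these conditions unmet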
MT1-MMP act inh: blocks activation of human MT1-MMP; HT1080 RFP-PRO-GFP cells, GFP/RFP ratio fluorescence, overnight; percent of plate control window, DMSO zero; GFP/RFP ratio change, % at 20 µM; 360,000 tested, 0.061% active; AID 651647;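 active means GFP/RFP ratio change of at least 30% with cell ATP level not reduced by more than half and red fluorescence within 50% of control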
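system = RFP-PRO-GFP reporter HT1080 cells | dosing = 20 µM single dose, 1% DMSO | timing = overnight cell settling, then overnight compound exposure, 37 °C, 5% CO2 | read-out basis = GFP/RFP fluorescence ratio | controls = DMSO and RFP-L50D-GFP cell wells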
Cneo AK release: causes C. neoformans cell lysis; adenylate kinase release luminescence, 4 h; normalised: neutral wells 0, clomiphene wells 100; lysis activity, % at 15 µM; 360,000 tested, 0.2% active; AID 651654;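 active means mean lysis activity across replicates of at least 80%, whatever share of replicates individually reach that level; inactive means mean lysis activity below 80%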
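Schedule: static 4 h at 37 °C with compound, 1 h detection; system: C. neoformans cells; benchmarks: Clomiphene as positive control; buffer or medium: fresh YPD medium; measure: luminescence rise reflecting yeast cell lysis; measured by: luminescent adenylate kinase detection reagent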
iPSC survival up: enhancers of human iPSC single-cell survival | hiPSC single-cell survival, ATPlite luminescence; 100% = ROCK inhibitor wells, 0% = DMSO | survival enhancement, % at 20 µM | 360,000 tested, 0.044% active; in the data active means survival enhancement above about 18%;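 further: cells exposed to compounds for 16 hours before the ATP read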
The depositor's hits bear a star.

`O=C(C=Cc1ccccc1)c1cccs1` gave DAGLB inhibitor 0, SKN-1 inh 11, Ecoli rRNA inh -22*, MT1-MMP act inh -4 and iPSC survival up -2.
Screening Cc1ccc(S(=O)(=O)NCC[C@@H]2CC[C@@H](NS(=O)(=O)c3ccccc3Cl)[C@@H](CO)O2)cc1 returned Ecoli rRNA inh -1 and Cneo AK release 0.
For O=C(C[C@H]1C[C@H](C(=O)N2CCOCC2)[C@@]2(CCC3CCCC3)c3[nH]c4cc(-c5ccco5)ccc4c3CCN2C1=O)NCc1ccco1 the results were DAGLB inhibitor 3, SKN-1 inh 36*, MT1-MMP act inh -24, Cneo AK release 1 and iPSC survival up -1.
COCC(=O)N(C)C[C@H]1Oc2ncc(-c3ccc(C)cc3)cc2C(=O)N([C@H](C)CO)C[C@H]1C was read as Ecoli rRNA inh 1 and Cneo AK release 0.
`COc1ccc2c3c(n(C)c2c1)[C@@H](CO)N(Cc1ccccc1F)CC31CN(C(=O)C2CC2)C1` gave Ecoli rRNA inh -3.
Screening COC(=O)C(Cc1ccc(O)cc1)NC(=O)C12CC3CC(CC(C3)C1)C2 (stereo not drawn) returned DAGLB inhibitor -2, SKN-1 inh 0, Ecoli rRNA inh 8, MT1-MMP act inh 2 and iPSC survival up -2.
Screening O=C(NCc1ccccc1Cl)[C@@H]1[C@@H](CO)[C@@H]2Cn3c(cccc3=O)[C@@H]2N1C(=O)C1CCCC1 returned Ecoli rRNA inh 0 and Cneo AK release 0.
For N=C1/C(=C/c2ccc(-c3cccc(C(=O)O)c3)o2)C(=O)N=C2SC=C(c3ccccc3)N12 the results were DAGLB inhibitor 15, SKN-1 inh 13, Ecoli rRNA inh -21*, MT1-MMP act inh -2 and iPSC survival up 4.
Screening C[C@@H]1CN([C@@H](C)CO)C(=O)c2cc(NC(=O)CCCCCC(=O)Nc3ccccc3N)ccc2O[C@H]1CN(C)S(=O)(=O)c1ccc(F)cc1 returned Ecoli rRNA inh -6.
`CCC(=O)N1CCN(c2ccc(NC(=O)c3cc4ccccc4o3)cc2Cl)CC1` gave DAGLB inhibitor -5, SKN-1 inh 31*, MT1-MMP act inh -15, Cneo AK release 0 and iPSC survival up -3.
`COc1ccc(-n2c(SCC(=O)NCC3CCCO3)nc3c([nH]c4ccccc43)c2=O)cc1` (stereo not drawn) gave DAGLB inhibitor 2, SKN-1 inh -4, Ecoli rRNA inh 7, MT1-MMP act inh -6 and iPSC survival up 1.
COc1cc(/C=N/NS(=O)(=O)c2ccc3ccccc3c2)ccc1OCc1ccc(C(=O)O)cc1 was read as DAGLB inhibitor 4, SKN-1 inh 17, Ecoli rRNA inh -23*, MT1-MMP act inh 0, Cneo AK release -7 and iPSC survival up 0.
COc1cccc(-n2c(SCC(=O)NCC3CCCO3)nc3c([nH]c4ccccc43)c2=O)c1 (stereo not drawn) was read as DAGLB inhibitor 0, SKN-1 inh 6, Ecoli rRNA inh -24*, MT1-MMP act inh -9, Cneo AK release 2 and iPSC survival up 0.
`Cc1noc(C)c1S(=O)(=O)N(C)C[C@H]1OCCCC[C@H](C)Oc2ccc(NC(=O)Cc3ccccc3)cc2C(=O)N([C@@H](C)CO)C[C@H]1C` gave Ecoli rRNA inh 0 and Cneo AK release -2.
`COC(OC)c1ccc(C#N)c(SCc2ccc(C)cc2)n1` gave DAGLB inhibitor -12, SKN-1 inh 9, Ecoli rRNA inh -29*, MT1-MMP act inh -2 and iPSC survival up -1.
Screening COCCCNC(=S)N1CCN(c2nc3ccccc3s2)CC1 returned DAGLB inhibitor -1, SKN-1 inh 0, Ecoli rRNA inh -30*, MT1-MMP act inh 1 and iPSC survival up -1.
`CC(=O)Nc1ccc(S(=O)(=O)N(CC(=O)Nc2cc(C)on2)Cc2ccc(F)cc2)cc1` gave DAGLB inhibitor 2, SKN-1 inh 3, Ecoli rRNA inh -24*, MT1-MMP act inh 2 and iPSC survival up 0.
O=C1NC(=O)/C(=C/c2ccc(OS(=O)(=O)c3ccc(F)cc3F)cc2)N1 was read as SKN-1 inh 10, Ecoli rRNA inh -26*, MT1-MMP act inh 12, Cneo AK release 0 and iPSC survival up 3.
For COc1ccc(CNC(=O)C[C@@H]2C=C[C@@H](NC(=O)Nc3ccc4c(c3)OCO4)[C@@H](CO)O2)cc1 the results were Ecoli rRNA inh 0 and Cneo AK release -2.
`C[C@@H]1CN(C)C(=O)Cc2ccccc2O[C@H]1CN(C)C(=O)OC(C)(C)C` gave Ecoli rRNA inh -1.
`O=c1c2ccccc2oc2ccc(Oc3ccccc3)cc12` gave DAGLB inhibitor -30, SKN-1 inh 41*, Ecoli rRNA inh -14, MT1-MMP act inh 5, Cneo AK release -3 and iPSC survival up 2.
CCn1nc(Cc2cccc3ccccc23)c(C#N)c1N was read as DAGLB inhibitor 2, SKN-1 inh 10, Ecoli rRNA inh -27*, MT1-MMP act inh 4, Cneo AK release 2 and iPSC survival up 2.
For COC(=O)C[C@H]1CC[C@@H]2[C@@H](COc3ccc(NC(=O)c4cccc(F)c4)cc3C(=O)N2C)O1 the results were Ecoli rRNA inh -7 and Cneo AK release 2.
COc1ccc2c3c(n(C)c2c1)[C@@H](CO)N(C(=O)c1ccc(F)cc1)CC31CCN(C(=O)c2ccc(F)cc2)CC1 was read as Ecoli rRNA inh -7.
`O=C(c1cnccn1)N1CC(=O)N2[C@@H](CO)[C@H](c3ccc(C#CCC4CCCC4)cc3)[C@@H]2C1` gave Ecoli rRNA inh 5.
For CC(C)C(=O)Nc1ccc2c(c1)C(=O)N(C)[C@@H]1CC[C@H](CC(=O)N[C@@H](C)c3ccccc3)O[C@H]1CO2 the results were Ecoli rRNA inh 1 and Cneo AK release -1.
For O=C1CCC2(C(=O)O)Sc3ccccc3N12 (stereo not drawn) the results were DAGLB inhibitor -1, SKN-1 inh -14, MT1-MMP act inh 1, Cneo AK release 2 and iPSC survival up 21*.
For O=C(C=Cc1ccco1)c1ccc2ccccc2c1 the results were DAGLB inhibitor -2, SKN-1 inh 63*, Ecoli rRNA inh -7, MT1-MMP act inh -10 and iPSC survival up -2.
Screening Cc1ccc2nc(-c3ccc(NC(=S)NCC(C)(C)CN(C)C)cc3)sc2c1 returned DAGLB inhibitor 0, SKN-1 inh 7, Ecoli rRNA inh -36*, MT1-MMP act inh 3 and iPSC survival up -1.
